Experimental data taken from PMC8360185 (Chembiochem, 2021).

Test system: FKBP12-NLuc or FKBP51-NLuc
Assay type: cell-based, human
Details: 1 µM Elacridar, 20 nM tracer 2b or 200 nM tracer 2c
Procedure, shortened: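 HEK293T cells expressing C-terminal FKBP-NanoLuc fusions were resuspended in Opti-MEM at 4.6×105 (transient) or 1.81×10^6 cells/mL (stable). Tracer was added from an eightfold stock, and test compound in DMSO was 1:2 serially diluted. Plates were incubated 2 h at 37 °C, then 15 min at RT. NanoGlo substrate (1:664) and extracellular NanoLuc inhibitor (1:2000) were added, with donor read at 450 nm and acceptor at 660 nm after 3 min.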

Row | SMILES | effect of Elacridar on NanoBRET activity
1 | C=CC[C@@H]1/C=C(\C)C[C@H](C)C[C@H](OC)[C@H]2O[C@@](O)(C(=O)C(=O)N3CCCC[C@H]3C(=O)O[C@H](/C(C)=C/[C@@H]3CC[C@@H](O)[C@H](OC)C3)[C@H](C)[C@@H](O)CC1=O)[C@H](C)C[C@@H]2OC [FK506] | did not affect
2 | COc1ccc(CC[C@@H](OC(=O)[C@@H]2CCCCN2C(=O)[C@H](c2cc(OC)c(OC)c(OC)c2)C2CCCCC2)c2cccc(OCCN3CCOCC3)c2)cc1OC [SAFit2] | did not affect
